# According to ChEMBL document CHEMBL1137015, “Improved, selective, human intestinal carboxylesterase inhibitors designed to modulate 7-ethyl-10-[4-(1-piperidino)-1-piperidino]carbonyloxycamptothecin (Irinotecan; CPT-11) toxicity” (J Med Chem, 2009):
# The source made the active and inactive calls.
# Columns and labels:
# [1] = biological target: Acetylcholinesterase (Homo sapiens) (UniProt P22303); experiment: Inhibition of human AchE using acetylthiocholine as substrate by spectrophotometric multiwell plate assay
# [2] = biological target: Cholinesterase (Homo sapiens) (UniProt P06276); experiment: Inhibition of human BchE using butyrylthiocholine as substrate by spectrophotometric multiwell plate assay
# [3] = Inhibition of human intestinal CE-mediated O-nitrophenyl acetate hydrolysis by spectrophotometry
# Summary of the method: (§1)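 Enzyme activity read spectrophotometrically as release of o-nitrophenol from o-nitrophenyl acetate across increasing inhibitor concentrations. Inhibitors were freshly dissolved in DMSO, typically as 10mM stocks. Fractional inhibition was plotted against inhibitor concentration and fitted to a partial-inhibition equation including Ks, α and β. Inhibition mode was chosen by Akaike's information criteria, and Ki was taken from the best-fit model.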
# [4] = Inhibition of human intestinal CE-mediated irinotecan hydrolysis
# Summary of the method: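 Human intestinal CE (25 U per reaction; 1 U converts 1 nmole o-nitrophenyl acetate/min) with 20µM CPT-11 in 50mM Hepes pH7.4, inhibitor 1nM to 100µM. Incubated 37°C for 5 min, stopped with cold acidified methanol, centrifuged. SN-38 measured by reverse phase HPLC. Fractional inhibition fitted to partial inhibition equation, model chosen by Akaike's criteria, Ki from best fit.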
# Liver carboxylesterase 1 = biological target: T1, Liver carboxylesterase 1 (Homo sapiens, UniProt P23141); experiment: Inhibition of human liver CE1-mediated O-nitrophenyl acetate hydrolysis by spectrophotometry; summary of the method: as §1
# T1 sequence (P23141 whole entry): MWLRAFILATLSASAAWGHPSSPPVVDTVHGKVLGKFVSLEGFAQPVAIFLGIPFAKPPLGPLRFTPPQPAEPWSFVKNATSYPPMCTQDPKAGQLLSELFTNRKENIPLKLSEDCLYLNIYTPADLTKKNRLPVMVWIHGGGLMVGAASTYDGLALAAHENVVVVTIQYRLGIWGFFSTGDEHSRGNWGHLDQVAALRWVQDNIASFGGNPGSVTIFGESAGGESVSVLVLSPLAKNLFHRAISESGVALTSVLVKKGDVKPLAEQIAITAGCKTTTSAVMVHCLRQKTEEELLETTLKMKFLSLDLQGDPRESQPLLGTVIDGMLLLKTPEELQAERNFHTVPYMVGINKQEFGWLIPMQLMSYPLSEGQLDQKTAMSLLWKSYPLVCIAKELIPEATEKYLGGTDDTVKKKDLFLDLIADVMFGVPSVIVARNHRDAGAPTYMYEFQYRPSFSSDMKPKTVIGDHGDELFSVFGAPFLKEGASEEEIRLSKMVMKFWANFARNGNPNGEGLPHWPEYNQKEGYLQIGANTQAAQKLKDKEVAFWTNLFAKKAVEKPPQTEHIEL
# Sequence of Acetylcholinesterase (Homo sapiens) (P22303 whole entry): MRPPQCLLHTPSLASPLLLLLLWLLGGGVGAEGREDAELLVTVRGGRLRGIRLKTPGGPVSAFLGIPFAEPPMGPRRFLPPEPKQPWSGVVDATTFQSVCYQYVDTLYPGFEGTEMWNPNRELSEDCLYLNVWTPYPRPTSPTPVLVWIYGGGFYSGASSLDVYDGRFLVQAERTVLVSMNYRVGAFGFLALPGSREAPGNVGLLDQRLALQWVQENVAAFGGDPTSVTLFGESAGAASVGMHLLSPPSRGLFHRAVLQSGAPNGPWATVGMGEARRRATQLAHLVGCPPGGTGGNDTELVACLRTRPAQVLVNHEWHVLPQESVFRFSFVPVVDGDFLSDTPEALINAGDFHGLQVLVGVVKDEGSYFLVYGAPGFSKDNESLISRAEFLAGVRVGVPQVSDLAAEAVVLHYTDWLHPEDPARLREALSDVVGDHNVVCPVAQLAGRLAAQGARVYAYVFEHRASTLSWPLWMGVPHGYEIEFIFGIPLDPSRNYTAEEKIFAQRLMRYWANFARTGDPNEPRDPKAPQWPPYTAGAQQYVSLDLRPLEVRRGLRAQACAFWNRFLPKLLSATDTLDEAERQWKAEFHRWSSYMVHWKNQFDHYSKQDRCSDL
# Sequence of Cholinesterase (Homo sapiens) (P06276 whole entry): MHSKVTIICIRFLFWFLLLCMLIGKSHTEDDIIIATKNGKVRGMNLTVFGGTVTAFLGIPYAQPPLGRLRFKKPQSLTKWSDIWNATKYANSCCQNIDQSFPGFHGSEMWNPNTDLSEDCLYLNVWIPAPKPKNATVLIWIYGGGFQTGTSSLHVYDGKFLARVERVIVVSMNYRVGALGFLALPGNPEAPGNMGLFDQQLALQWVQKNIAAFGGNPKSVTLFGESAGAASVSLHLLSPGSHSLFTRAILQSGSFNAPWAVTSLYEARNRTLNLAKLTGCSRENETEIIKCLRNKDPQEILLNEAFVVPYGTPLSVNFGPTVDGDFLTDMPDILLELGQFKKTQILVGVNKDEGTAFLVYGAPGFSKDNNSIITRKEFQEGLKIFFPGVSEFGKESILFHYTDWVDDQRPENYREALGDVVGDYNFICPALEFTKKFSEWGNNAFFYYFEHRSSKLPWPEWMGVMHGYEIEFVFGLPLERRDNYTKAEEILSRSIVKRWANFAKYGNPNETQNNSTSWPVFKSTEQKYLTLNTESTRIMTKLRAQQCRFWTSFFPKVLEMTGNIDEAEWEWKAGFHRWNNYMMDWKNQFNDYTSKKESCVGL
Structure (SMILES),Activity [1],Activity [2],Ki [3] [nM],Ki [4] [nM],Ki (Liver carboxylesterase 1) [nM]
O=S(=O)(Nc1ccc(NS(=O)(=O)c2cccc(F)c2)cc1)c1cccc(F)c1,inactive,inactive,248,152,> 100000
O=S(=O)(Nc1c(F)c(F)c(NS(=O)(=O)c2ccc(Br)cc2)c(F)c1F)c1ccc(Br)cc1,inactive,inactive,23.4,28,> 100000
Cc1c(C)c(NS(=O)(=O)c2cc(Cl)cc(Cl)c2)c(C)c(C)c1NS(=O)(=O)c1cc(Cl)cc(Cl)c1,inactive,inactive,2600,> 100000,> 100000
O=S(=O)(Nc1ccc(NS(=O)(=O)c2cccc(Br)c2)cc1)c1cccc(Br)c1,inactive,inactive,67,121,> 100000
O=S(=O)(Nc1ccc2c(c1)Cc1cc(NS(=O)(=O)c3ccccc3)ccc1-2)c1ccccc1,inactive,inactive,90.8,84.7,> 100000
O=S(=O)(Nc1ccc2c(c1)Cc1cc(NS(=O)(=O)c3cc(F)c(F)c(F)c3)ccc1-2)c1cc(F)c(F)c(F)c1,inactive,inactive,18.6,58.1,> 100000
O=S(=O)(Nc1ccc(NS(=O)(=O)c2cccc(Cl)c2)cc1)c1cccc(Cl)c1,inactive,inactive,74,62,> 100000
O=S(=O)(Nc1ccc(NS(=O)(=O)c2ccc(Br)cc2)cc1)c1ccc(Br)cc1,inactive,inactive,85.2,44,> 100000
Cc1c(C)c(NS(=O)(=O)c2ccc(Br)cc2)c(C)c(C)c1NS(=O)(=O)c1ccc(Br)cc1,inactive,inactive,3240,> 100000,> 100000
Cc1c(C)c(NS(=O)(=O)c2ccc(F)cc2)c(C)c(C)c1NS(=O)(=O)c1ccc(F)cc1,inactive,inactive,> 100000,> 100000,> 100000
O=S(=O)(Nc1ccc(NS(=O)(=O)c2c(F)cccc2F)cc1)c1c(F)cccc1F,inactive,inactive,5260,> 100000,> 100000
